This is an account of results in ChEMBL document CHEMBL1150385, “Synthesis and evaluation of [2-(4-quinolyloxy)phenyl]methanone derivatives: novel selective inhibitors of transforming growth factor-beta kinase” (J Med Chem, 2008).

Where only a bound is given, the exact number is not on record here.

The nature of test [1]: Inhibition of TGF-beta expressed in human A549 cells assessed as luciferase activity after 4 hrs by Smad2/3 reporter assay. It is filed as cell-based. The essentials:
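A549 human lung epithelial cells stably carrying a luciferase reporter driven by four tandem Smad2/3 binding sequences (p(SBE)4-Luc); cells given test compound together with TGF-β1 (2 ng/ml), cultured 4 h, then luciferase activity read by chemiluminescence (Steady Glo); IC50 values reported.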
In general terms: A reporter such as luciferase makes a cellular process visible.

The target in test [2] is Proto-oncogene tyrosine-protein kinase Src (Homo sapiens, UniProt P12931). Kind of test: Inhibition of c-Src.
Chain of Proto-oncogene tyrosine-protein kinase Src (P12931 2-536 limits assumed): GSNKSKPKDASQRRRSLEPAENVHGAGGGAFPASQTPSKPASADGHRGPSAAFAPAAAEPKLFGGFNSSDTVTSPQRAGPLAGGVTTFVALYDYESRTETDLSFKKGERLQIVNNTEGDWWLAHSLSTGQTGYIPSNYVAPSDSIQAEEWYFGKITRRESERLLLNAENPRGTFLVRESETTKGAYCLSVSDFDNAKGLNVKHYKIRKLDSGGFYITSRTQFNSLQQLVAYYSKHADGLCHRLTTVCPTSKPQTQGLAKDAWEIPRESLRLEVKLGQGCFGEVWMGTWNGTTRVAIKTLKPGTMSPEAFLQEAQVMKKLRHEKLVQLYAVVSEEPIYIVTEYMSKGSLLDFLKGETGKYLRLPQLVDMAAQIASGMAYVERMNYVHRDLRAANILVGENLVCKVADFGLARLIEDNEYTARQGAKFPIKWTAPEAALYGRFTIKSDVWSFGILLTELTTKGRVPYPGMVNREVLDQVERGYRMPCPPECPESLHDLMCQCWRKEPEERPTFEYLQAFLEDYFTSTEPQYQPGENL
A further test deals with T1, TGF-beta receptor type-1 (Homo sapiens, UniProt P36897).
T1 sequence (P36897 whole entry): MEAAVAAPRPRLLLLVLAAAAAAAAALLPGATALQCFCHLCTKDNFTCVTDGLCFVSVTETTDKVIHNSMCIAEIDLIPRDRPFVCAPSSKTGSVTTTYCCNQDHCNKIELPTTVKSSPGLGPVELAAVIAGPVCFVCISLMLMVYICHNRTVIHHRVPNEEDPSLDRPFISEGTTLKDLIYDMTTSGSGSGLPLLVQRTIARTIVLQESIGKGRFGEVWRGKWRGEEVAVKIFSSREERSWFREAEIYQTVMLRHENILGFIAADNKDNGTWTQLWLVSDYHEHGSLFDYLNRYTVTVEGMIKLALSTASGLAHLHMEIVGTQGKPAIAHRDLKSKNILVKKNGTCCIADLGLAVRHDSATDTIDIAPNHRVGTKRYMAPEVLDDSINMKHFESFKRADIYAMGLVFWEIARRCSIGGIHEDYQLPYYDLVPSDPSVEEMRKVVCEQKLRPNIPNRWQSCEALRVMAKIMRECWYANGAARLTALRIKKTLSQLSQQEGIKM
Kind of test: Inhibition of ALK5 by filter binding assay.

A short description of test [3]: Inhibition of TGF-beta mediated Smad2 phosphorylation in human A549 cells after 30 mins by Western blot. It is filed as cell-based. The following applies: A549, 0.5 h. For orientation: In western blotting, separated proteins are transferred to a membrane and probed.

The term IC50 denotes the midpoint of a concentration-inhibition curve. `CCC(=O)c1ccc(OC)cc1Oc1ccnc2cc(OC)c(OC)cc12`: in test [1], the IC50 came out at 1800 nM. With `COc1ccc(C(=O)c2ccccc2)c(Oc2ccnc3cc(OC)c(OC)cc23)c1`, the IC50 in test [1] was 4900 nM. The same measure, in the same setting: as for `CCCc1ccc(Oc2ccnc3cc(OC)c(OC)cc23)c(C(C)=O)c1`, the figure is 540 nM. The same measure, in the same setting: as for `COc1cc2nccc(Oc3cc(C)c(Cl)cc3C(=O)c3ccccc3)c2cc1OC`, the figure is 2100 nM.

`COc1cc2nccc(Oc3ccc(C)cc3C(=O)c3ccccc3)c2cc1OC`: the IC50 in test [1] was 640 nM; in test [2], 1700 nM; at TGF-beta receptor type-1 it was 2700 nM; in test [3] it was 500 nM. In the case of `CCC(=O)c1cc(OC)ccc1Oc1ccnc2cc(OC)c(OC)cc12`, in test [1], the IC50 worked out at 1100 nM.

Turning to `COc1cc2nccc(Oc3cc(C)c(Cl)cc3C(C)=O)c2cc1OC`, the IC50 in test [1] was determined as 420 nM. For the molecule `COc1cc2nccc(Oc3cc(C)c(C)cc3C(=O)c3ccccc3)c2cc1OC`, in test [1], the IC50 amounted to 1400 nM. On the same count and under the same terms, as for `COc1cc2nccc(Oc3ccccc3C(C)=O)c2cc1OC`, the figure is more than 10000 nM. In the case of `COc1cc(Oc2ccnc3cc(OC)c(OC)cc23)c(C(C)=O)cc1OC`, in test [1], the IC50 was more than 10000 nM.

For `COc1cc2nccc(Oc3ccc(Cl)cc3C(=O)c3ccccc3)c2cc1OC`, the IC50 in test [1] was 2700 nM. Still for that read-out and setting: as for `COc1cc2nccc(Oc3ccc(C)cc3C=O)c2cc1OC`, the figure is more than 10000 nM; as for `COc1cc2nccc(Oc3ccc(C)cc3C(=O)c3ccno3)c2cc1OC`, 2500 nM; as for `COc1ccc(Oc2ccnc3cc(OC)c(OC)cc23)c(C(=O)c2ccccc2)c1`, more than 10000 nM. On the same count and under the same terms, to `CCc1ccc(Oc2ccnc3cc(OC)c(OC)cc23)c(C(C)=O)c1` belongs 830 nM. The same measure, in the same setting: to `COc1cc2nccc(Oc3ccc(C)cc3C(=O)c3ccco3)c2cc1OC` belongs 2700 nM.

`COc1cc2nccc(Oc3ccc(F)cc3C(C)=O)c2cc1OC`: the IC50 in test [1] turned out to be 3800 nM. On to `COc1ccc(C(C)=O)c(Oc2ccnc3cc(OC)c(OC)cc23)c1`, for which the IC50 in test [1] was 8800 nM.

As for `COc1cc2nccc(Oc3cc(C)ccc3C(C)=O)c2cc1OC`, in test [1], the IC50 is 5500 nM. With `COc1cc2nccc(Oc3ccc(C)cc3C(=O)N3CCCCC3)c2cc1OC`, in test [1], the IC50 was more than 10000 nM. `CCOc1ccc(Oc2ccnc3cc(OC)c(OC)cc23)c(C(C)=O)c1`: the IC50 in test [1] worked out at 5600 nM. Turning to `CCCOc1ccc(Oc2ccnc3cc(OC)c(OC)cc23)c(C(C)=O)c1`, the 50% inhibitory concentration (IC50) in test [1] was more than 10000 nM.

For `COc1cc2nccc(Oc3ccc(C)cc3C(C)=O)c2cc1OC`, the IC50 in test [1] was determined as 2300 nM; in test [2], 8400 nM; at TGF-beta receptor type-1 it was 4400 nM. Consider `COc1cc2nccc(Oc3ccc(Br)cc3C(=O)c3ccccc3)c2cc1OC`, for which, in test [1], the IC50 turned out to be 3200 nM. As to `COc1cc2nccc(Oc3ccccc3C(=O)c3ccccc3)c2cc1OC`, the IC50 in test [1] came out at 4700 nM; in test [2], 4500 nM; at TGF-beta receptor type-1, 16000 nM.

As for `COc1ccc(Oc2ccnc3cc(OC)c(OC)cc23)c(C(C)=O)c1`, the IC50 in test [1] came to 590 nM.

For the molecule `CCC(=O)c1cc(C)ccc1Oc1ccnc2cc(OC)c(OC)cc12`, the IC50 in test [1] is 620 nM. Still for that read-out and setting: as for `COc1cc2nccc(Oc3ccc(C)cc3C(=O)c3ccc(C(C)(C)C)cc3)c2cc1OC`, the figure is 8500 nM; as for `COc1cc2nccc(Oc3ccc(C)cc3C(=O)C3CCCC3)c2cc1OC`, 2200 nM.

For `CCCCc1ccc(Oc2ccnc3cc(OC)c(OC)cc23)c(C(C)=O)c1`, the IC50 in test [1] was 2200 nM. As to `COc1cc2nccc(Oc3cc(C)c(C)cc3C(C)=O)c2cc1OC`, the IC50 was 370 nM in test [1], 13000 nM in test [2], 630 nM on TGF-beta receptor type-1 and 500 nM in test [3].
